Measured values published in ChEMBL document CHEMBL4152337, “Novel indolo-sophoridinic scaffold as Topo I inhibitors: Design, synthesis and biological evaluation as anticancer agents” (Eur J Med Chem, 2018).
Active and inactive are the calls of the source. The calls are words filed in the database; no cut-off is given here.

Columns and labels:
[1] = system: HepG2; test: Cytotoxicity against human HepG2 cells assessed as reduction in cell viability after 48 hrs by MTT assay; format: functional, cell-based; details: HepG2, 48 h
Procedure, shortened: (§1)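 Cells at 3–4 × 10⁴/mL in DMEM + 10% FBS, pre-incubated 24 h in 5% CO₂. Then exposed 48 h to serial dilutions at 1, 5, 10, 20 and 50 µM; final DMSO <0.1%. MTT (5 mg/mL solution) added for 4 h at 37 °C, supernatant removed, formazan dissolved in DMSO, colorimetric read-out.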

[2] = system: CNE-2; test: Cytotoxicity against human CNE2 cells assessed as reduction in cell viability after 48 hrs by MTT assay; format: functional, cell-based; details: CNE-2, 48 h; procedure, shortened: as §1
[3] = system: A549; test: Cytotoxicity against human A549 cells assessed as reduction in cell viability after 48 hrs by MTT assay; format: functional, cell-based; details: A549, 48 h; procedure, shortened: as §1
[4] = molecular target: T1, DNA topoisomerase 1 (Homo sapiens) (UniProt P11387); test: Inhibition of recombinant human topoisomerase-1-mediated relaxation of supercoiled pBR322 DNA at 500 uM after 30 mins by ethidium bromide staining based assay
T1 sequence (whole entry): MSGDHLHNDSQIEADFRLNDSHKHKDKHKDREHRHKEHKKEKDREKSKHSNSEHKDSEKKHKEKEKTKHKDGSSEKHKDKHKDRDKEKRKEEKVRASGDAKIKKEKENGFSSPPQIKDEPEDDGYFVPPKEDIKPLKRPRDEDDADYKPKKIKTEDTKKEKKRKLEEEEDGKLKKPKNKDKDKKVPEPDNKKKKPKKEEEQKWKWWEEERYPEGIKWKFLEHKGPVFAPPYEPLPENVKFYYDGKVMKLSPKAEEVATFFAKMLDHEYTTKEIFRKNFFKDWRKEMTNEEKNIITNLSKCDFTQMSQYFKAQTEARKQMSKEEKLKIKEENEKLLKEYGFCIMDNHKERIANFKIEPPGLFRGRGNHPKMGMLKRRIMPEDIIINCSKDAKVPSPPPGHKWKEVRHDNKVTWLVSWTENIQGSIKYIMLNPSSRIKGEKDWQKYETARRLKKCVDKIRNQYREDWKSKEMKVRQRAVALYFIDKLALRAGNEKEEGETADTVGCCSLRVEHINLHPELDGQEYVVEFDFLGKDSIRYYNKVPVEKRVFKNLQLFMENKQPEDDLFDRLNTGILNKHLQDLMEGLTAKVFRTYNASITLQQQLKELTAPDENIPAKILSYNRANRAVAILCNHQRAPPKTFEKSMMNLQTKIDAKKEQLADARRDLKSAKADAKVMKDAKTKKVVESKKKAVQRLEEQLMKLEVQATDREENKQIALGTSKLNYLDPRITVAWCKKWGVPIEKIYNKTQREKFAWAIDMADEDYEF
Procedure, shortened: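 Reactions stopped with loading buffer containing 0.5% SDS, bromophenol blue and 15% glycerol. Products run on a horizontal 0.8% agarose gel in 1× TAE at 4 V/cm for 40 min at room temperature. Gel stained with ethidium bromide and imaged.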

[5] = system: HepG2; test: Cell cycle arrest in human HepG2 cells accumulation at G1 phase at 2 to 6 mM after 24 hrs by propidium iodide staining-based flow cytometric analysis; format: functional
Procedure, shortened: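 HepG2 cells were seeded at 2 × 10⁵ per well in DMEM with 10% FBS and treated at three concentrations (2, 4, 6) for 24 h. Cells were fixed in cold 75% ethanol at 4 °C overnight, washed in PBS, then given RNase at 37 °C for 30 min and propidium iodide in the dark for 30 min. Read by flow cytometry; mean SD; three independent experiments.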

[6] = system: HepG2; test: Antitumor activity against human HepG2 cells xenografted in BALB/C nude mouse assessed as tumor volume at 40 mg/kg, ip treated twice per week for 25 days (reference value: 1185.78 +/- 137.44 mm3); format: functional
[7] = system: HepG2; test: Antitumor activity against human HepG2 cells xenografted in BALB/C nude mouse assessed as tumor weight at 40 mg/kg, ip treated twice per week for 25 days (reference value: 0.84 +/- 0.09 g); format: functional
Procedure, shortened: (§2)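 Female BALB/c nude mice, 5–6 weeks old, with subcutaneous flank xenografts of 8 × 10⁶ HepG2 cells. Randomized when tumors reached ~150–200 mm³. Dosed ip twice weekly for 25 days at 40 mg/kg; vehicle was saline with 10% DMSO (n = 6 vehicle, n = 5 per treated group). Caliper measurements every other day, volume = 0.5 × L × W². Tumors excised and weighed at end. Mean ± SD; t-test versus vehicle.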

[8] = system: HepG2; test: Antitumor activity against human HepG2 cells xenografted in BALB/C nude mouse assessed as tumor growth at 40 mg/kg, ip treated twice per week for 25 days relative to control; format: functional; procedure, shortened: as §2

inhibition [4]	Compound	IC50 [1]	IC50 [2]	IC50 [3]	Activity [5]	Activity [6]	Activity [7]	T/C [8]
	COC(=O)CCC[C@@H]1[C@H]2CCCN3CCC[C@H](CN1Cc1c[nH]c4ccc(F)cc14)[C@@H]23	> 50 µM	> 50 µM	> 50 µM				
	COC(=O)CCC[C@@H]1[C@H]2CCCN3CCC[C@H](CN1Cc1cn(Cc4cccc(F)c4)c4ccccc14)[C@@H]23	12.1 µM	12.1 µM	42.3 µM				
	COC(=O)CCC[C@@H]1[C@H]2CCCN3CCC[C@H](CN1Cc1c[nH]c4ccc(C)cc14)[C@@H]23	23.8 µM	49.4 µM	> 50 µM				
	OCCCC[C@@H]1[C@H]2CCCN3CCC[C@H](CN1Cc1c[nH]c4ccccc14)[C@@H]23	> 50 µM	> 50 µM	> 50 µM				
	CCCCn1cc(CN2C[C@H]3CCCN4CCC[C@@H]([C@H]34)[C@H]2CCCC(=O)OC)c2ccccc21	6.2 µM	8.6 µM	42.8 µM				
	COC(=O)CCC[C@@H]1[C@H]2CCCN3CCC[C@H](CN1Cc1cn(CC4CC4)c4ccccc14)[C@@H]23	14.4 µM	13.4 µM	30.3 µM				
	COC(=O)CCC[C@@H]1[C@H]2CCCN3CCC[C@H](CN1Cc1c[nH]c4ccc(OC)cc14)[C@@H]23	> 50 µM	> 50 µM	> 50 µM				
Active	OCCCC[C@@H]1[C@H]2CCCN3CCC[C@H](CN1Cc1cn(Cc4ccccc4)c4ccccc14)[C@@H]23	2.3 µM	2.2 µM	33.7 µM				
	COC(=O)CCC[C@@H]1[C@H]2CCCN3CCC[C@H](CN1Cc1c[nH]c4ccc([N+](=O)[O-])cc14)[C@@H]23	> 50 µM	> 50 µM	> 50 µM				
	COC(=O)CCC[C@@H]1[C@H]2CCCN3CCC[C@H](CN1Cc1c(C(=O)OC)[nH]c4ccccc14)[C@@H]23	> 50 µM	26.4 µM	> 50 µM				
	COC(=O)CCC[C@@H]1[C@H]2CCCN3CCC[C@H](CN1Cc1c[nH]c4ccc(Cl)cc14)[C@@H]23	> 50 µM	17.9 µM	> 50 µM				
	COC(=O)CCC[C@@H]1[C@H]2CCCN3CCC[C@H](CN1Cc1c[nH]c4ccc(Br)cc14)[C@@H]23	31.8 µM	20.2 µM	39.9 µM				
	COC(=O)CCC[C@@H]1[C@H]2CCCN3CCC[C@H](CN1Cc1c[nH]c4ccc(C#N)cc14)[C@@H]23	> 50 µM	15.3 µM	> 50 µM				
	COC(=O)CCC[C@@H]1[C@H]2CCCN3CCC[C@H](CN1Cc1cn(Cc4c(Cl)cccc4Cl)c4ccc(F)cc14)[C@@H]23	18.4 µM	9.3 µM	39.8 µM				
	CCn1cc(CN2C[C@H]3CCCN4CCC[C@@H]([C@H]34)[C@H]2CCCC(=O)OC)c2ccccc21	12.8 µM	19.4 µM	37.4 µM				
Active	COC(=O)CCC[C@@H]1[C@H]2CCCN3CCC[C@H](CN1Cc1cn(Cc4ccccc4)c4ccccc14)[C@@H]23	5.5 µM	3.3 µM	43.4 µM				

inhibition [4]	Compound	IC50 [1]	IC50 [2]	IC50 [3]	Activity [5]	Activity [6]	Activity [7]	T/C [8]
Active	COC(=O)CCC[C@@H]1[C@H]2CCCN3CCC[C@H](CN1Cc1cn(Cc4ccc(Cl)cc4)c4ccccc14)[C@@H]23	6.5 µM	4.6 µM	5.2 µM				
Active	COC(=O)CCC[C@@H]1[C@H]2CCCN3CCC[C@H](CN1Cc1cn(Cc4ccc5ccccc5c4)c4ccccc14)[C@@H]23	8.6 µM	7.8 µM	24 µM				
	CC[C@@]1(O)C(=O)OCc2c1cc1n(c2=O)Cc2cc3ccccc3nc2-1 [CAMPTOTHECIN]	13.2 µM	0.1 µM	5.5 µM				
	COC(=O)CCC[C@@H]1[C@H]2CCCN3CCC[C@H](CN1Cc1cn(Cc4ccc(Br)cc4)c4ccccc14)[C@@H]23	4.8 µM	4.3 µM	3.5 µM				
	COC(=O)CCC[C@@H]1[C@H]2CCCN3CCC[C@H](CN1Cc1c[nH]c4cc(F)ccc14)[C@@H]23	> 50 µM	17.1 µM	> 50 µM				
	COC(=O)CCC[C@@H]1[C@H]2CCCN3CCC[C@H](CN1Cc1cn(Cc4ccc(C(F)(F)F)cc4)c4ccc(F)cc14)[C@@H]23	7.7 µM	6.9 µM	12.8 µM				
	COC(=O)CCC[C@@H]1[C@H]2CCCN3CCC[C@H](CN1Cc1c[nH]c4cccc(F)c14)[C@@H]23	> 50 µM	> 50 µM	> 50 µM				
	COC(=O)CCC[C@@H]1[C@H]2CCCN3CCC[C@H](CN1Cc1cn(Cc4ccc(Cl)cc4)c4ccc(F)cc14)[C@@H]23	7.3 µM	6.1 µM	10.6 µM				
	COC(=O)CCC[C@@H]1[C@H]2CCCN3CCC[C@H](CN1Cc1cn(Cc4ccc(C(F)(F)F)cc4)c4ccccc14)[C@@H]23	6.1 µM	4.8 µM	7.4 µM				
	COC(=O)CCC[C@@H]1[C@H]2CCCN3CCC[C@H](CN1Cc1cn(Cc4ccccc4F)c4ccccc14)[C@@H]23	21.7 µM	14.8 µM	49.3 µM				
	COC(=O)CCC[C@@H]1[C@H]2CCCN3CCC[C@H](CN1Cc1cn(Cc4ccc(F)cc4)c4ccccc14)[C@@H]23	8.6 µM	3.5 µM	29.6 µM				
	O=C1CCC[C@@H]2[C@H]3CCCN4CCC[C@H](CN12)[C@@H]34 [SOPHORIDINE]		5380 µM	5840 µM	Active	1204.27 mm3	0.97 g	93.38%
	COC(=O)CCC[C@@H]1[C@H]2CCCN3CCC[C@H](CN1Cc1c[nH]c4ccccc14)[C@@H]23	36.5 µM	12.1 µM	27.8 µM				
	COC(=O)CCC[C@@H]1[C@H]2CCCN3CCC[C@H](CN1Cc1cn(C)c4ccccc14)[C@@H]23	15.2 µM	43.4 µM	42.8 µM				
	COC(=O)CCC[C@@H]1[C@H]2CCCN3CCC[C@H](CN1Cc1cn(Cc4c(Cl)cccc4Cl)c4ccccc14)[C@@H]23	8.5 µM	6.7 µM	3.7 µM				
